{"source": "ChEMBL document CHEMBL2163220", "about": "(J Med Chem, 2012)", "key": {"[1]": {"biological_target": "T1, Progesterone receptor (Homo sapiens) (UniProt P06401)", "T1 sequence (whole entry)": "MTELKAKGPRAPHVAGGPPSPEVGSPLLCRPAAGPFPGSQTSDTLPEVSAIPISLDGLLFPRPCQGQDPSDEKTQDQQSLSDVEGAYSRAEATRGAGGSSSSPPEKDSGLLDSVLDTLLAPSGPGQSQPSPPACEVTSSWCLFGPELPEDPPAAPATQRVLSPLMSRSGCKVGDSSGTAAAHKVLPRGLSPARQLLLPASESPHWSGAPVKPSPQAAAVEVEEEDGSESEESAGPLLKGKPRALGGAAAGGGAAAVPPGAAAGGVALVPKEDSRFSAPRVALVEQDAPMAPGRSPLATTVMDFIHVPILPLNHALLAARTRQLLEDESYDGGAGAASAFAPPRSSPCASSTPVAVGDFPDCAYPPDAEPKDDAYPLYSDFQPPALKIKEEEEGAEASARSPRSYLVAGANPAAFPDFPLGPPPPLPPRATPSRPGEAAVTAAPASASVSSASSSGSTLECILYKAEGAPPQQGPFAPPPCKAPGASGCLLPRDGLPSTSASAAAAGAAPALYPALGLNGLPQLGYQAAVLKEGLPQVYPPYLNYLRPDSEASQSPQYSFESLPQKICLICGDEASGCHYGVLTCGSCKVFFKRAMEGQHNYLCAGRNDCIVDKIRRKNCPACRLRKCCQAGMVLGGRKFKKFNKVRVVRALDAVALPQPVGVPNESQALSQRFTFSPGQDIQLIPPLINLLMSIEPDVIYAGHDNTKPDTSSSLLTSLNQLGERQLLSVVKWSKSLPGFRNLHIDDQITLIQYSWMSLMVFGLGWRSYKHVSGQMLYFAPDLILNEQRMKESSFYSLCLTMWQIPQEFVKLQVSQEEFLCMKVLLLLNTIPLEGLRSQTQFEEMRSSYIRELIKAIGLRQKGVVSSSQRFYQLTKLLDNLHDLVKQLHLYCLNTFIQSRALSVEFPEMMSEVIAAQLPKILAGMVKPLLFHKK", "test": "Agonist activity at progesterone receptor in human PC3 cells assessed as stimulation of receptor transactivation at 1 uM by luciferase reporter gene assay", "type": "functional, cell-based", "conditions": "PC-3", "method_in_brief": "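PC-3 cells lack detectable PR, so they were cotransfected with a PR expression plasmid and the MMTV-luc reporter. Compound tested at 1 μM, alone or against transactivation induced by 10 nM R5020. Read-out was luciferase reporter activity.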"}, "PC-3": {"test_system": "PC-3", "test": "Cytotoxicity against human PC3 cells incubated for 72 hrs by MTT assay", "type": "functional, cell-based", "conditions": "PC-3, 72 h", "method_in_brief": "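MTT assay run across a panel of prostate cancer cell lines.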"}, "[2]": {"biological_target": "T2, Androgen receptor (Homo sapiens) (UniProt P10275)", "T2 sequence (whole entry)": "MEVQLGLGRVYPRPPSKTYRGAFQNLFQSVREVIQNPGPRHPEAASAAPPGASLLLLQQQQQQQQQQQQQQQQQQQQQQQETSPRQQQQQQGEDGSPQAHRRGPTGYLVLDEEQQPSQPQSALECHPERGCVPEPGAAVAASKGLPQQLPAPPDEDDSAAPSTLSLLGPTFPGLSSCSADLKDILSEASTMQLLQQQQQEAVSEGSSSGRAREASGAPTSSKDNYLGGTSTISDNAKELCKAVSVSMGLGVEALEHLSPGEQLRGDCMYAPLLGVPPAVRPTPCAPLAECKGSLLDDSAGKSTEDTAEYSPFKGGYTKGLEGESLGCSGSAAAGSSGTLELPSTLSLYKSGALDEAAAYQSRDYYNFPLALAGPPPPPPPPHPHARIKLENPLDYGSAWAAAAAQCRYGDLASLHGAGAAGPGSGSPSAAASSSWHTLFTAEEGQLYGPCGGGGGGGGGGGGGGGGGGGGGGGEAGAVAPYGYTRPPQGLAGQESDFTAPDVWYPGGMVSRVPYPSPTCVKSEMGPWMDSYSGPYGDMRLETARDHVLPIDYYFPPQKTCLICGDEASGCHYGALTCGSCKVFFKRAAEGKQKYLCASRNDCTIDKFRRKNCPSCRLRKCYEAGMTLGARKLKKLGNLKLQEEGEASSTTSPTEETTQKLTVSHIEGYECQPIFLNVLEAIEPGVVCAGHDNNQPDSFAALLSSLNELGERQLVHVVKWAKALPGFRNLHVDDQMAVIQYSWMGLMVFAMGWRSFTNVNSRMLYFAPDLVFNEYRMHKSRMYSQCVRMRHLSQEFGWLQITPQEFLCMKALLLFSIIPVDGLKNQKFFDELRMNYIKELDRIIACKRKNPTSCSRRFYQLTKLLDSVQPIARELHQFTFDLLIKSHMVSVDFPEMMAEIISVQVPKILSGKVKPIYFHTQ", "test": "Antagonist activity at androgen receptor in human LNCaP cells assessed as increase in Maspin protein expression at 1 or 2.5 uM incubated for 24 hrs in presence of DHT by Western blot"}}, "note": "Active and inactive are the calls of the source. No cut-off for these calls is given here.", "data": [{"smiles": "Cc1coc2c1C(=O)C(=O)c1c-2ccc2c1CCCC2(C)C", "note": "[TANSHINONE IIA]", "values": [{"measurement": "Activity", "setting": "[1]", "result": "inactive"}, {"measurement": "IC50", "setting": "PC-3", "result": 3.3, "unit": "µM"}, {"measurement": "Activity", "setting": "[2]", "result": "Active"}]}]}
